Measured values of several laboratories.
Compare with care: the assays were run in different laboratories.

Structure (SMILES)	organism	test	system	conditions	measurement	value
CCc1ccc(-n2cc(CN3CCN(C(=O)c4c(C)nc5cc(C)ccn45)CC3)nn2)cc1	Leishmania major	parasite growth, resazurin	–	72 h, promastigote	IC50	74.6 µM
C=CCn1c(-c2ccc(Cl)c(Cl)c2)nc2ccccc21	Enterococcus faecalis	microbial growth, broth dilution	ATCC29212	–	MIC	64 µg/mL
C#CCCCCCCCCC=CCC(O)CC(O)CO (stereo not drawn)	Aspergillus fumigatus	microbial growth, resazurin	ATCC204305	–	IC50	> 8 µg/mL
Cc1ccc(C)n1-c1ccc(-c2nnc(S)s2)cc1	Enterococcus faecalis	microbial growth, broth dilution	ATCC14506	18 h	MIC	1 µg/mL
O=C(O)c1cn(C2CC2)c2cc(N3CCNCC3)c(F)cc2c1=O	Enterococcus faecalis	microbial growth, broth dilution	ATCC29212	–	MIC	8 µg/mL
CC1(C)OB(CC2c3ccccc3C(=O)N2C2CCCCC2)OC1(C)C (stereo not drawn)	Leishmania major	parasite growth	–	intracellular, amastigote	IC50	13.2 µM
Cc1ccc2nc(-c3ccccc3O)[nH]c2c1	Enterococcus faecalis	microbial growth, broth dilution	ATCC29212	–	MIC	64 µg/mL
CN(C)N1C(=O)c2ccccc2C1CB1OC(C)(C)C(C)(C)O1 (stereo not drawn)	Leishmania major	parasite growth	–	intracellular, amastigote	IC50	94.6 µM
C[C@@H]1[C@H](O)[C@@H](C)/C=C/C=C/C=C/C=C/C=C/C=C/C=C/[C@H](O[C@@H]2O[C@H](C)[C@@H](O)[C@H](N)[C@@H]2O)C[C@@H]2O[C@](O)(C[C@@H](O)C[C@@H](O)[C@H](O)CC[C@@H](O)C[C@@H](O)CC(=O)O[C@H]1C)C[C@H](O)[C@H]2C(=O)O	Aspergillus fumigatus	microbial growth	ATCC204305	–	MIC	1.35 µM
CCCCCCCCCc1cn(CCN2CCN(C(=O)c3c(C)nc4cc(C)ccn34)CC2)nn1	Leishmania major	parasite growth, resazurin	–	72 h, promastigote	IC50	38.5 µM
Fc1ccc(-c2nc3ccccc3[nH]2)cc1	Enterococcus faecalis	microbial growth, broth dilution	ATCC29212	–	MIC	256 µg/mL
Cc1ccn2c(C(=O)N3CCN(Cc4cn(-c5ccc([N+](=O)[O-])cc5)nn4)CC3)c(C)nc2c1	Leishmania major	parasite growth, resazurin	–	72 h, promastigote	IC50	> 500 µM
CC1=NN(CNc2ccc(Cl)cc2)C(=O)C1=NNn1c(-c2ccccc2)nc2ccccc2c1=O	Aspergillus fumigatus	microbial growth, broth dilution	–	–	MIC	51.5 µM
Cc1nc2ccc(Cl)cn2c1C(=O)N1CCN(Cc2cn(-c3ccc(Br)cc3)nn2)CC1	Leishmania major	parasite growth, resazurin	–	72 h, promastigote	IC50	33.6 µM
Oc1ccc(Br)cc1-c1nc2ccccc2[nH]1	Enterococcus faecalis	microbial growth, broth dilution	ATCC29212	–	MIC	128 µg/mL
CC1=NN(CNc2ccc(C(=O)O)cc2)C(=O)C1=NNn1c(-c2ccccc2)nc2ccccc2c1=O	Aspergillus fumigatus	microbial growth, broth dilution	–	–	MIC	50.5 µM
c1ccc2c(-c3nc4ccccc4[nH]3)c3ccccc3cc2c1	Enterococcus faecalis	microbial growth, broth dilution	ATCC29212	–	MIC	64 µg/mL
Cc1nc2ccc(Cl)cn2c1C(=O)N1CCN(Cc2cn(-c3ccccc3)nn2)CC1	Leishmania major	parasite growth, resazurin	–	72 h, promastigote	IC50	192 µM
C[C@@H](c1ncncc1F)[C@](O)(Cn1cncn1)c1ccc(F)cc1F	Acanthamoeba griffini	parasite growth, resazurin	–	7 days	IC50	37.6 µM
CC1=NN(CNc2ccccc2[N+](=O)[O-])C(=O)C1=NNn1c(-c2ccccc2)nc2ccccc2c1=O	Aspergillus fumigatus	microbial growth, broth dilution	–	–	MIC	50.4 µM
Cc1nc2ccc(Cl)cn2c1C(=O)N1CCN(Cc2cn(-c3ccccc3Cl)nn2)CC1	Leishmania major	parasite growth, resazurin	–	72 h, promastigote	IC50	91.5 µM
